The results in this text go back to ChEMBL document CHEMBL1140167, “Meroditerpenoids from the brown alga Sargassum siliquastrum” (J Nat Prod, 2008).

Converted amounts (≈) assume the structure as drawn.

Experiment [1] can be described thus: Inhibition of Staphylococcus aureus sortase A.
Experiment [2] relates to Radical scavenging activity. As to the kind of experiment: Antioxidant activity assessed as DPPH radical scavenging activity. Format: functional. The gist of the method:
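DPPH radical-scavenging test; activity expressed as RC50, reported in µg/mL.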
Background: DPPH is a stable violet radical that fades when it is reduced.

In another experiment the target is Isocitrate lyase (Candida albicans, UniProt Q9P8Q7). As to the kind of experiment: Inhibition of Candida albicans isocitrate lyase.
Isocitrate lyase, sequence (Q9P8Q7 whole entry): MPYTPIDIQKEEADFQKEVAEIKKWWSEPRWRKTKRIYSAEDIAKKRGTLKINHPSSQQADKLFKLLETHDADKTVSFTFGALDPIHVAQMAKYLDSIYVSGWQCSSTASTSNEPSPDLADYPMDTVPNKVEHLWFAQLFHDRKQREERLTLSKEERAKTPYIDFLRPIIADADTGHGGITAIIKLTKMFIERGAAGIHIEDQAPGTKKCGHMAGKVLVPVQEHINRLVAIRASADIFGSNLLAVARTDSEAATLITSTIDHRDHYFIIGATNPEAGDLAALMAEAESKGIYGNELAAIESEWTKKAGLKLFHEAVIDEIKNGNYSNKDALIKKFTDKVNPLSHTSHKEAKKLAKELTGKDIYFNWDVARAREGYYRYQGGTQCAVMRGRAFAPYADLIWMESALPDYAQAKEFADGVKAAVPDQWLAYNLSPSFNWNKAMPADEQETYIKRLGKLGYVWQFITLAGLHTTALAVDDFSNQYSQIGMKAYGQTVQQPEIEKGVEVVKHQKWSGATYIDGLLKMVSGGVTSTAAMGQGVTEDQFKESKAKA

As to `COC(=O)Cc1cc(O)cc(C/C=C(/C)CCC(=O)C(C)CC/C=C(\C)C[C@H](O)C=C(C)C)c1O` (some centres not stated), the half-inhibitory concentration (IC50) (usually the concentration needed to halve the response being measured) in experiment [1] came to 23 µg/mL (≈ 47.3 µM). Also, the RC50 in experiment [2] came to 0.1 µg/mL.
For `C=CC(C)(CC/C=C(\C)CC/C=C(\C)[C@@H](O)[C@@H](O)C=C(C)C)Oc1ccc(O)cc1CC(=O)OC` (some centres not stated) [NAHOCOL D1], in that order: above 200 µg/mL and 18.5 µg/mL.
For `C=CC(C)(CC/C=C(\C)CCCC(C)[C@@H](O)C(=O)C=C(C)C)Oc1ccc(O)cc1CC(=O)OC` (some centres not stated), in that order: above 200 µg/mL and 17.2 µg/mL.
Turning to `C=CC(C)(CC/C=C(\C)CC/C=C(\C)C(=O)[C@@H](O)C=C(C)C)Oc1ccc(O)cc1CC(=O)OC` (some centres not stated), the results for the IC50 (in experiment [1]; at Isocitrate lyase) were above 200 µg/mL and 103 µM, respectively. Also, the RC50 in experiment [2] was found to be 12.6 µg/mL.
Regarding `C=CC(C)(CC/C=C(\C)CC/C=C(\C)[C@@H](O)[C@H](O)C=C(C)C)Oc1ccc(O)cc1CC(=O)OC` (some centres not stated) [NAHOCOL D2], the IC50 in experiment [1] is above 200 µg/mL. Moreover, the RC50 in experiment [2] came to 12.4 µg/mL.
For the compound `C=CC(C)(CC/C=C(\C)CCCC(C)C(O)/C=C/C(=C)C)Oc1ccc(O)cc1CC(=O)OC` (configuration not stated), the IC50 in experiment [1] was above 200 µg/mL; against Isocitrate lyase, 106 µM. Besides, in experiment [2], the RC50 came to 12.4 µg/mL.
Take `CC(C)=CC(O)C(=O)/C(C)=C/CC/C(C)=C/CCC(C)(O)CCc1cc(O)cc(C)c1O` (configuration not stated): the figures for the 50% inhibitory concentration (IC50) (in experiment [1]; against Isocitrate lyase) were above 200 µg/mL and 112 µM, respectively. Also, the RC50 in experiment [2] came out at 0.24 µg/mL.
Consider `COC(=O)Cc1cc(O)cc(C/C=C(/C)CC/C=C(\C)CC/C=C(\C)[C@@H](O)[C@@H](O)C=C(C)C)c1O` [ISONAHOCOL D1], for which the half-maximal inhibitory concentration (IC50) in experiment [1] stood at 23 µg/mL (≈ 47.3 µM). Further, the RC50 in experiment [2] worked out at 0.13 µg/mL.
In experiment [1], `COC(=O)CC1(C/C=C(\C)CC/C=C(\C)CC/C=C(\C)[C@@H](O)[C@@H](O)C=C(C)C)CC(=O)C=CC1=O` (some centres not stated) had an IC50 of 23 µg/mL (≈ 47.3 µM). Further, the RC50 in experiment [2] is above 300 µg/mL.
For the compound `CC(C)=CCC/C(=C/CC/C(C)=C/CC/C(C)=C/Cc1cc(O)cc(C)c1O)C(=O)O` [SARGAHYDROQUINOIC ACID], the IC50 is above 200 µg/mL in experiment [1] and 117 µM on Isocitrate lyase. Further, in experiment [2], the RC50 is 0.17 µg/mL.
For `C=CC(C)(CC/C=C(\C)C[C@@H]1C=C(C)C(=O)[C@H]1C=C(C)C)Oc1ccc(O)cc1CC(=O)OC` (some centres not stated), the IC50 in experiment [1] was above 200 µg/mL; against Isocitrate lyase it was 107 µM. In addition, in experiment [2], the RC50 was found to be 11.7 µg/mL.
Turning to `C=CC(C)(CC/C=C(\C)CC/C=C(/C)[C@H](O)C(=O)C=C(C)C)Oc1ccc(O)cc1CC(=O)OC` (some centres not stated), the 50% inhibitory concentration (IC50) in experiment [1] was above 200 µg/mL; at Isocitrate lyase, 103 µM. Further, in experiment [2], the RC50 worked out at 23.2 µg/mL.
In turn, `C=CC(C)(CC/C=C(\C)CCCC(C)C(=O)[C@@H](O)C=C(C)C)Oc1ccc(O)cc1CC(=O)OC` (some centres not stated) [NAHOCOL A] returned an IC50 in experiment [1] above 200 µg/mL. Further, the RC50 in experiment [2] came to 11.3 µg/mL.
For `C=CC(C)(CC/C=C(\C)CCCC(C)C(O)C(=O)C=C(C)C)Oc1ccc(O)cc1CC(=O)OC` (configuration not stated), in that order: above 200 µg/mL and 9.12 µg/mL.
Consider `COC(=O)Cc1cc(O)cc(C/C=C(\C)CC/C=C(\C)CCCC(C)C(=O)[C@@H](O)C=C(C)C)c1O` (some centres not stated), for which the 50% inhibitory concentration (IC50) in experiment [1] was 23 µg/mL (≈ 47.3 µM). Moreover, in experiment [2], the RC50 was determined as 0.3 µg/mL.
In experiment [1], `COC(=O)Cc1cc(O)cc(C/C=C(/C)CC/C=C(\C)CC/C=C(\C)C(=O)[C@@H](O)C=C(C)C)c1O` showed an IC50 of 23 µg/mL (≈ 47.5 µM). Also, the RC50 in experiment [2] was determined as 0.33 µg/mL.
The like results for `COC(=O)Cc1cc(O)cc(C/C=C(\C)CC/C=C(\C)CC/C=C(\C)C(=O)[C@@H](O)C=C(C)C)c1O` were, in that order, 23 µg/mL (≈ 47.5 µM) and 0.31 µg/mL.
The like results for `COC(=O)Cc1cc(O)cc(C/C=C(\C)CC/C=C(\C)CC/C=C(\C)[C@@H](O)[C@@H](O)C=C(C)C)c1O` [ISONAHOCOL D2] were, in that order, 23 µg/mL (≈ 47.3 µM) and 0.12 µg/mL.
As to `C=CC(C)(CC/C=C(\C)CC/C=C(\C)[C@H](O)C(=O)C=C(C)C)Oc1ccc(O)cc1CC(=O)OC` (some centres not stated), the figures for the half-maximal inhibitory concentration (IC50) (in experiment [1]; on Isocitrate lyase) were above 200 µg/mL and 103 µM, respectively. Moreover, the RC50 in experiment [2] was found to be 14.7 µg/mL.
Consider `C=CC(C)(CC/C=C(\C)CCCC(C)C(=O)[C@H](O)C=C(C)C)Oc1ccc(O)cc1CC(=O)OC` (some centres not stated) [NAHOCOL A1], for which the half-inhibitory concentration (IC50) in experiment [1] is above 200 µg/mL. In experiment [2], the RC50 was 12.7 µg/mL.
